The record followed here is ChEMBL document CHEMBL4699389, “Design and synthesis of a bivalent probe targeting the putative mu opioid receptor and chemokine receptor CXCR4 heterodimer” (RSC Med Chem, 2020).

pIC50, pKi: −log10 of the molar value. Calls of active or inactive are those of the source. No cut-off for these calls is given here.

The target of experiment [1] is T1, Mu-type opioid receptor (Mus musculus, UniProt P42866). Nature of the experiment: Antagonist activity at mouse MOR expressed in CHO cells assessed as decrease in DAMGO-induced calcium influx incubated for 15 mins followed by DAMGO stimulation and measured after 90 sec by Fluo-4AM dye based fluorescence assay. Type of experiment: functional, cell-based. In short, it runs like this:
(§1)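 Gqi5-transfected cells, 48 h post-transfection, loaded with fluo-4 AM/probenecid for 45 min. Pre-incubated 15 min with compound at varying concentrations, then agonist added: SDF-1 for CXCR4-HOS, DAMGO for MOR-CHO. RFU read for 90 s on FlexStation3. IC50 from peak values by non-linear regression. Triplicate doses, at least 4 repeats.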

The target in experiment [2] is T1, Mu-type opioid receptor. Briefly: Displacement of [3H]-NLX from mouse MOR expressed in CHO cells incubated for 1.5 hrs by radioligand binding assay. It is filed as cell-based. In general terms: Loss of bound radioactivity is the signal in a displacement assay; it reports binding, not function.
Experiment [3] deals with T2, C-X-C chemokine receptor type 4 (Homo sapiens, UniProt P61073). Nature of the experiment: Agonist activity at […] (unknown origin) expressed in HOS cells assessed as increase in calcium influx incubated for 15 mins by Fluo-4AM dye based fluorescence assay. Type of experiment: functional, cell-based. In a few lines:
(§2)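 Cells transiently transfected with Gqi5 (Lipofectamine 2000), plated at […] per well and grown to confluence. At 48 h post-transfection, loaded with fluo-4 AM plus probenecid in HBSS-HEPES-Ca-Mg buffer for 45 min. Ligands tested alone at 0.3 nM to 3 μM. Ca²⁺ followed as RFU for 90 s on FlexStation3. Triplicate doses, at least 4 repeats.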

For experiment [4], the target named is Mu-type opioid receptor (Mus musculus) (UniProt P42866). Briefly: Agonist activity at mouse MOR expressed in CHO cells assessed as increase in calcium influx incubated for 15 mins by Fluo-4AM dye based fluorescence assay. It is filed as functional, cell-based. In short, it runs like this: as §2
Sequence of Mu-type opioid receptor (Mus musculus) (P42866 whole entry): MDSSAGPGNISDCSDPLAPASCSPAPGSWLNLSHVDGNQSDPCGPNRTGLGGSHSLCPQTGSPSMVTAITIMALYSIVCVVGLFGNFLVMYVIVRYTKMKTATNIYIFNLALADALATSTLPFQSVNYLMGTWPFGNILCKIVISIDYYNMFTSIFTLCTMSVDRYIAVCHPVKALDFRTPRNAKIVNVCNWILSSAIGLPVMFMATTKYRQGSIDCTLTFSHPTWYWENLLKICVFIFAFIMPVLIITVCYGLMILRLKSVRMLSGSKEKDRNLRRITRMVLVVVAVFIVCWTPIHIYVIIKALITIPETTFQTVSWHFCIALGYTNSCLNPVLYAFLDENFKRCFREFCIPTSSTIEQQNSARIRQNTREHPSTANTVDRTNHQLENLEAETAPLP
In experiment [5] the target is T2, C-X-C chemokine receptor type 4. Briefly: Binding affinity to CXCR4 (unknown origin) expressed in CHO cells incubated for 40 mins by immunofluorescence assay. Type of experiment: cell-based. In short, it runs like this:
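Trypsinized CHO-CXCR4 cells (5×10⁵ per well) in FACS buffer (0.5% BSA, 0.05% azide in PBS). Incubated 40 min on ice with mouse anti-human CD184 (1:2000) plus graded compound concentrations, then with anti-mouse IgG-FITC (1:1000) for 30 min on ice. IC50 from at least three independent experiments.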

Experiment [6] has the same target. Briefly: Antagonist activity at CXCR4 (unknown origin) expressed in HOS cells assessed as decrease in SDF1-induced calcium influx incubated for 15 mins followed by SDF1 stimulation and measured after 90 sec by Fluo-4AM dye based fluorescence assay. Type of experiment: functional, cell-based. In short, it runs like this: as §1

T1 sequence (P42866 whole entry): as above
T2 sequence (P61073 whole entry): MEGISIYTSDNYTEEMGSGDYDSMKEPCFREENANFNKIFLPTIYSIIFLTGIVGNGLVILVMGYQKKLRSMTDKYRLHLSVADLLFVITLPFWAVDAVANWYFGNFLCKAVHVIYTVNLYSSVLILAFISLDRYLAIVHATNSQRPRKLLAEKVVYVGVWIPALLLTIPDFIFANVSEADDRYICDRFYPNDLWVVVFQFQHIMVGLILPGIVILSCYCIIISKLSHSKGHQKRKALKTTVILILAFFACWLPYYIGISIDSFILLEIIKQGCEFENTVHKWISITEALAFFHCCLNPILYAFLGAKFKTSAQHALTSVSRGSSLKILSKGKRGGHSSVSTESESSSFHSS

In the case of `CNC(=O)COCC(=O)NCCCCCCNC(=O)COCC(=O)N[C@@H]1CC[C@@]2(O)[C@H]3Cc4ccc(O)c5c4[C@@]2(CCN3CC2CC2)[C@H]1O5`, the pIC50 at Mu-type opioid receptor [1] is 6.88. The pKi on Mu-type opioid receptor [2] is 8.70. The result in experiment [3] and in experiment [4] was inactive.

Consider `CC1(C)CN2C(CS/C(=N\[C@H]3CC[C@H](CNC(=O)COCC(=O)NCCCCCCNC(=O)COCC(=O)N[C@@H]4CC[C@@]5(O)[C@H]6Cc7ccc(O)c8c7[C@@]5(CCN6CC5CC5)[C@H]4O8)CC3)NC3CCCCC3)=CSC2=N1`, for which the figures for the pIC50 (at Mu-type opioid receptor [1]; in experiment [5]; in experiment [6]) were 7.21, 4.76 and 5.48, respectively. At Mu-type opioid receptor [2], this molecule gave a pKi of 7.60. The outcome in experiment [3] and in experiment [4] was inactive.

For the molecule `CNC(=O)COCC(=O)NCCCCCCNC(=O)COCC(=O)NC[C@H]1CC[C@H](/N=C(/NC2CCCCC2)SCC2=CSC3=NC(C)(C)CN23)CC1`, the pIC50 in experiment [5] was 4.13; in experiment [6], 4.11. For the same molecule, the outcome in experiment [3] was inactive.

For orientation: pIC50 means the IC50 on a negative log10 scale, so that one unit is a factor of ten. One may read the pKi as the Ki on a negative log10 scale, so that one unit is a factor of ten. Higher therefore signals a low Ki.
